The source made the active and inactive calls. The rule behind the calls is not given here.

In data set [1] the test system is B16-F10. Kind of data set: Cytotoxicity against mouse B16F10 cells after 48 hrs by MTT assay. Format: functional, cell-based. The essentials:
(§1)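 B16(F10) murine melanoma cells seeded at 2 × 10³ per well in RPMI 1640 with 10% FBS, 37 °C, 5% CO₂. After 24 h, compounds added in quadruplicate at eleven concentrations (10–2000 µM), then incubated a further 24 or 48 h. MTT (0.5 mg/mL in PBS) for 3 h at 37 °C, formazan dissolved in acid–isopropanol, A570. Survival = absorbance at time t / initial absorbance × 100%.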

In data set [2] the test system is B16-F10. Kind of data set: Cytotoxicity against mouse B16F10 cells after 24 hrs by MTT assay. Format: functional, cell-based. In outline: as §1
In general terms: Tetrazolium assays rely on reduction of a dye to a coloured formazan, in cell work by metabolically active cells.

The nature of data set [3]: Cytotoxicity against mouse HECa10 cells by MTT assay. Format: cell-based. In outline:
(§2)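 Control lines used: NIH3T3 (ATCC) and HECa10 (lymph node-derived). Cells seeded at 2 × 10³ per well in RPMI 1640 with 10% FBS, 37 °C, 5% CO₂. Compounds added after 24 h in quadruplicate (10–2000 µM, eleven concentrations), then 24 or 48 h exposure. MTT for 3 h, formazan dissolved in acid–isopropanol, A570. Survival is percent of initial absorbance.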

A short description of data set [4]: Cytotoxicity against mouse NIH/3T3 cells by MTT assay. Format: cell-based. The note with it: nih3t3. The essentials: as §2
The test system of data set [5] is B16-F10. The data set can be described thus: Cytotoxicity against mouse B16F10 cells at 250 uM after 48 hrs by MTT assay. Type of data set: functional, cell-based. In outline: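 B16(F10) cells at 2 × 10³ per well in RPMI 1640 with 10% FBS, 37 °C, 5% CO₂. Compound added after 24 h in quadruplicate, with 250 µM among the tested concentrations, then incubated 48 h. MTT 0.5 mg/mL for 3 h, formazan dissolved in acid–isopropanol, read at 570 nm. Survival expressed as percent of initial absorbance.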

Take `Cc1cc2cc(O)c(O)cc2nn1`: the result in the data set on B16-F10 [1] was Active. Moreover, in the data set with B16-F10 [2], the result was inactive. For the same compound, the Activity result in data set [3] and in data set [4] was “Toxic” each time.
For the compound `CC(Cc1ccc(O)c(O)c1)C(=O)O` (stereo unspecified), the Activity result was “Dose-dependent effect” in the data set on B16-F10 [1], “Dose-dependent effect” with B16-F10 [2], “Toxic” in data set [3] and “Toxic” in data set [4].
Regarding `C[C@@](Cc1ccc(O)c(O)c1)(NN)C(=O)O.O` [CARBIDOPA], the result in the data set with B16-F10 [5] was Active. For the same compound, the Activity entry in data set [3] and in data set [4] was “Toxic” throughout.

The values above are taken from ChEMBL document CHEMBL1136960, “Oxidation of carbidopa by tyrosinase and its effect on murine melanoma” (Bioorg Med Chem Lett, 2009).
